Published values collected from several papers.
Cell line: HepG2
Effect on: cell growth or viability

[Cl-].[Cl-].[Co+2]
IC50 (MTT; 48 h): > 150000 nM

CC[C@@]1(OC(=O)[C@@H]2CCCN2)C(=O)OCc2c1cc1n(c2=O)Cc2cc3cc4c(cc3nc2-1)OCO4
IC50 (MTT): 263 nM

CC1=C(O)C(=O)C=C2C1=CC=C1[C@@]2(C)CC[C@@]2(C)[C@@H]3C[C@](C)(C(=O)OCCCn4cc(C=O)c5ccccc54)CC[C@]3(C)CC[C@]12C
IC50 (MTT; 48 h): 1760 nM

CC[C@@]1(OC(=O)[C@@H](N)Cc2ccccc2)C(=O)OCc2c1cc1n(c2=O)Cc2cc3cc4c(cc3nc2-1)OCO4
IC50 (MTT): 88 nM

Cc1c2ccncc2c(C)c2c1[nH]c1ccccc12
IC50 (MTT; 72 h): 0.45 µg/mL

Cl.Cl.Nc1nc(-c2cc(F)cc(NC(=O)Nc3cc(F)cc(-c4c[nH]c(N)n4)c3)c2)c[nH]1
IC50 (XTT; 24 h): > 256 µg/mL

COc1c2ccoc2cc2oc(=O)ccc12
IC50 (WST-1; 48 h): 18100 nM

CC[C@@]1(OC(=O)C(C)c2cccc(C(=O)c3ccccc3)c2)C(=O)OCc2c1cc1n(c2=O)Cc2cc3cc4c(cc3nc2-1)OCO4 (some centres unmarked)
IC50 (MTT): 364 nM

Cl.O[C@]12C=C(c3nccc4c3[nH]c3ccccc34)[C@@H]3CCN(CCCC/C=C\CC1)C[C@@]31C[C@@H]3/C=C\CCCCN3[C@H]12
IC50 (neutral red; 48 h): 1.55 µg/mL

CC[C@@]1(OC(=O)Cc2c(C)n(C(=O)c3ccc(Cl)cc3)c3ccc(OC)cc23)C(=O)OCc2c1cc1n(c2=O)Cc2cc3cc4c(cc3nc2-1)OCO4
IC50 (MTT): 32 nM

O=C(O)CCCc1ccc(N(CCCl)CCCl)cc1
IC50 (CCK-8; 48 h): 15100 nM

O=c1ccc2cc3ccoc3cc2o1
IC50 (WST-1; 48 h): 17200 nM

CCC1(c2ccc(N)cc2)CCC(=O)NC1=O (centres unmarked)
IC50 (CCK-8; 48 h): > 50000 nM

CC[C@@]1(OC(=O)[C@H](C)N)C(=O)OCc2c1cc1n(c2=O)Cc2cc3cc4c(cc3nc2-1)OCO4
IC50 (MTT): 101 nM

Nc1nc(-c2cccc(NC(=O)Nc3cccc(-c4c[nH]c(N)n4)c3)c2)c[nH]1
IC50 (XTT; 24 h): 850000 nM

CC1=C(O)C(=O)C=C2C1=CC=C1[C@@]2(C)CC[C@@]2(C)[C@@H]3C[C@](C)(C(=O)O)CC[C@]3(C)CC[C@]12C
IC50 (MTT; 48 h): 1230 nM

N.N.[Cl][Pt][Cl]
IC50 (MTT; 48 h): 14000 nM
